Test results as given in ChEMBL document CHEMBL4118126, “An orally available, brain-penetrant CAMKK2 inhibitor reduces food intake in rodent model” (Bioorg Med Chem Lett, 2018).
≈ marks a conversion by molar mass, not a printed value.

Columns and labels:
Aurora kinase A = biological target: T1, Aurora kinase A (Homo sapiens, UniProt O14965); test: Inhibition of aurora A (unknown origin)
T1 sequence (O14965 whole entry): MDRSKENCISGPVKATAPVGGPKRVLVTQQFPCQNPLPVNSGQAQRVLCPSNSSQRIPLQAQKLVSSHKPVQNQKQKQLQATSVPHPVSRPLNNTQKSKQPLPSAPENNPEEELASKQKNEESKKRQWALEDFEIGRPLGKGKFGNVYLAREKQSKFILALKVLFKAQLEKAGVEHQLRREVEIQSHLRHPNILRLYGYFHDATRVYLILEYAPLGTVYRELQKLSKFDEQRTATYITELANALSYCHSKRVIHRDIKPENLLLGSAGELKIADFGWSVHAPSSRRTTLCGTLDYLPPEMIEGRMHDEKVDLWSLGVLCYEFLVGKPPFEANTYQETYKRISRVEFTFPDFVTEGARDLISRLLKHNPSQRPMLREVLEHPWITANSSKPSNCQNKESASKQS

[1] = biological target: T2, Discoidin domain-containing receptor 2 (Homo sapiens, UniProt Q16832); test: Inhibition of DDR2 (unknown origin)
T2 sequence (Q16832 whole entry): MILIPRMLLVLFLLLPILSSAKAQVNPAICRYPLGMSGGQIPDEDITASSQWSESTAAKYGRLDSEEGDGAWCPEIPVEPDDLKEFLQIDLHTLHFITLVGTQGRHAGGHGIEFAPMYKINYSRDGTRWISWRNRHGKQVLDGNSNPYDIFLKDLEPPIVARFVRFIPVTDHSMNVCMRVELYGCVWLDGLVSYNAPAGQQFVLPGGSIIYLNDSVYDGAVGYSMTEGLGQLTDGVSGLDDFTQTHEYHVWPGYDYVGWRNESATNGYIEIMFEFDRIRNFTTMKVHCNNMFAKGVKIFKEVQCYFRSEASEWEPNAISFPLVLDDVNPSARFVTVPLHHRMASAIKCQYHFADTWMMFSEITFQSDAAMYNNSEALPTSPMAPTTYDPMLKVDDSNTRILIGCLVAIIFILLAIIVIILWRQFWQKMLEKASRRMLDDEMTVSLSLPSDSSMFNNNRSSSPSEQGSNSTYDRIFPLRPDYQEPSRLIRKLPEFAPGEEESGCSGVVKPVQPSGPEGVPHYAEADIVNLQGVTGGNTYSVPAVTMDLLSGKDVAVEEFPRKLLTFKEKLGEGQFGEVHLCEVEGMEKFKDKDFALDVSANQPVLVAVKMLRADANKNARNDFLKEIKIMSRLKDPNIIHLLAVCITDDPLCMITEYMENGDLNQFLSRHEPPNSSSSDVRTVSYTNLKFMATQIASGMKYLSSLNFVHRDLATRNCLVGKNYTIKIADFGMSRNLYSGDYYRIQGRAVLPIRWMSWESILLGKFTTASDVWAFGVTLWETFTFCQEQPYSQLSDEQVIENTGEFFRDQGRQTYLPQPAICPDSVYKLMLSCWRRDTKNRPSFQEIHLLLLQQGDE

[2] = biological target: Calcium/calmodulin-dependent protein kinase kinase 2 (Mus musculus, UniProt Q8C078); test: Inhibition of CAMKK2 in mouse N39 cells assessed as decrease in AMPKalpha phosphorylation at T172 preincubated for 80 mins followed by […] addition by ELISA; type: cell-based
Summary of the method: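 Mouse N39 cells seeded ~1000 cells/well, cultured overnight at 37°C, 5% CO2, then exposed to compound in DMSO for 80 min before ionomycin stimulation ([…] as added). Cells were lysed in extraction buffer for 30 min on ice, then diluted into ice-cold lysis buffer containing protease and phosphatase inhibitors for MSD read-out.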

[3] = biological target: Calcium/calmodulin-dependent protein kinase kinase 2 (Homo sapiens, UniProt Q96RR4); test: Inhibition of full-length human GST-tagged CAMKK2 using 5FAM-AKPKGNKDYHLQTCCGSLAYRRR-amide as substrate preincubated for 30 mins followed by substrate addition measured after 120 mins by fluorescence polarization assay
[4] = biological target: T3, Inhibitor of nuclear factor kappa-B kinase subunit alpha (Homo sapiens, UniProt O15111); test: Inhibition of IKK1 (unknown origin)
T3 sequence (O15111 whole entry): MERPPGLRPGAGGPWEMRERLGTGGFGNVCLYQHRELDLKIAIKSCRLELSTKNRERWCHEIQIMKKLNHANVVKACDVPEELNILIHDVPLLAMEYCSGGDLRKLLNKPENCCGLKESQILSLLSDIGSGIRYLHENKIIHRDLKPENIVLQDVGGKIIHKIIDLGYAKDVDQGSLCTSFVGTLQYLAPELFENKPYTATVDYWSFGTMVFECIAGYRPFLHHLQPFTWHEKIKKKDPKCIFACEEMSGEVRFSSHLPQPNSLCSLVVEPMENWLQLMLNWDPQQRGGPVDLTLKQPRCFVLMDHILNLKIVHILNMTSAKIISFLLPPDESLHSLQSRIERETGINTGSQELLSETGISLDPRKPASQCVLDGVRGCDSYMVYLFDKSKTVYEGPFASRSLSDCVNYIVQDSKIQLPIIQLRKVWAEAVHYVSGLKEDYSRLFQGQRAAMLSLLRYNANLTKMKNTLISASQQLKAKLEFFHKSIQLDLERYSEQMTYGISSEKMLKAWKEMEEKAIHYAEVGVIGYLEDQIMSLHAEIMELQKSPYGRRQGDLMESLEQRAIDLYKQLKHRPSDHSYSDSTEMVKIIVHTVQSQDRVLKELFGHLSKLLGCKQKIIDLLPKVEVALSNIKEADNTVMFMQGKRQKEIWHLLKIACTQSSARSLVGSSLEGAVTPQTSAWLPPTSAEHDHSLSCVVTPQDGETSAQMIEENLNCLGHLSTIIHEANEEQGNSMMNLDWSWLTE

[5] = biological target: Mitogen-activated protein kinase 8 (Homo sapiens, UniProt P45983); test: Inhibition of JNK1 (unknown origin)
Insulin receptor = Insulin receptor (Homo sapiens, UniProt P06213); test: Inhibition of INSR (unknown origin)
[6] = Solubility of the compound in pH 7.4 phosphate buffer saline after 1 hr by chemiluminescence nitrogen detection method; type: physicochemical; conditions: phosphate buffered saline
Summary of the method: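 Kinetic solubility: 10 mM DMSO stock diluted 1:20 into 10 mM phosphate-buffered saline pH 7.4, equilibrated 1 h at RT, filtered, and filtrate quantified by calibrated flow-injection chemiluminescent nitrogen detection.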

[7] = biological target: Glycogen synthase kinase-3 beta (Homo sapiens, UniProt P49841); test: Inhibition of GSK3beta (unknown origin)
[8] = biological target: Phosphatidylinositol 4,5-bisphosphate 3-kinase catalytic subunit gamma isoform (Homo sapiens, UniProt P48736); test: Inhibition of PI3Kgamma (unknown origin)
[9] = Cmax in CD rat at 30 mg/kg, po; type: ADME, organism-based; design: dose 30 mg/kg, route oral; conditions: in vivo
[10] = Ratio of drug level in brain to plasma in CD rat at 30 mg/kg, po; type: ADME, organism-based; conditions: read-out: BPR

Chain of Glycogen synthase kinase-3 beta (P49841 whole entry, canonical isoform): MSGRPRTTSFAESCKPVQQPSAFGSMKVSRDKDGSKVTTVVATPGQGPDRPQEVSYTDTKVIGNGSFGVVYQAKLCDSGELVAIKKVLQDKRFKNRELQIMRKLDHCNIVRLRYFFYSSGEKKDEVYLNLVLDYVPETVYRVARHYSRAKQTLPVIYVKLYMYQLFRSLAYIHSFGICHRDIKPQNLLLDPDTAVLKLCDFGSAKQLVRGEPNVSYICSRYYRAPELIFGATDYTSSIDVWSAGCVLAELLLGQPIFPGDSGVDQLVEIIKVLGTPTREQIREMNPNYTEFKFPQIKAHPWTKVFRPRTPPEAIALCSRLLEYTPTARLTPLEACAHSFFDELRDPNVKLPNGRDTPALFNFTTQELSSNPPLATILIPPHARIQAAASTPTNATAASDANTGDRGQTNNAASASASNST
Chain of Phosphatidylinositol 4,5-bisphosphate 3-kinase catalytic subunit gamma isoform (P48736 whole entry, canonical isoform): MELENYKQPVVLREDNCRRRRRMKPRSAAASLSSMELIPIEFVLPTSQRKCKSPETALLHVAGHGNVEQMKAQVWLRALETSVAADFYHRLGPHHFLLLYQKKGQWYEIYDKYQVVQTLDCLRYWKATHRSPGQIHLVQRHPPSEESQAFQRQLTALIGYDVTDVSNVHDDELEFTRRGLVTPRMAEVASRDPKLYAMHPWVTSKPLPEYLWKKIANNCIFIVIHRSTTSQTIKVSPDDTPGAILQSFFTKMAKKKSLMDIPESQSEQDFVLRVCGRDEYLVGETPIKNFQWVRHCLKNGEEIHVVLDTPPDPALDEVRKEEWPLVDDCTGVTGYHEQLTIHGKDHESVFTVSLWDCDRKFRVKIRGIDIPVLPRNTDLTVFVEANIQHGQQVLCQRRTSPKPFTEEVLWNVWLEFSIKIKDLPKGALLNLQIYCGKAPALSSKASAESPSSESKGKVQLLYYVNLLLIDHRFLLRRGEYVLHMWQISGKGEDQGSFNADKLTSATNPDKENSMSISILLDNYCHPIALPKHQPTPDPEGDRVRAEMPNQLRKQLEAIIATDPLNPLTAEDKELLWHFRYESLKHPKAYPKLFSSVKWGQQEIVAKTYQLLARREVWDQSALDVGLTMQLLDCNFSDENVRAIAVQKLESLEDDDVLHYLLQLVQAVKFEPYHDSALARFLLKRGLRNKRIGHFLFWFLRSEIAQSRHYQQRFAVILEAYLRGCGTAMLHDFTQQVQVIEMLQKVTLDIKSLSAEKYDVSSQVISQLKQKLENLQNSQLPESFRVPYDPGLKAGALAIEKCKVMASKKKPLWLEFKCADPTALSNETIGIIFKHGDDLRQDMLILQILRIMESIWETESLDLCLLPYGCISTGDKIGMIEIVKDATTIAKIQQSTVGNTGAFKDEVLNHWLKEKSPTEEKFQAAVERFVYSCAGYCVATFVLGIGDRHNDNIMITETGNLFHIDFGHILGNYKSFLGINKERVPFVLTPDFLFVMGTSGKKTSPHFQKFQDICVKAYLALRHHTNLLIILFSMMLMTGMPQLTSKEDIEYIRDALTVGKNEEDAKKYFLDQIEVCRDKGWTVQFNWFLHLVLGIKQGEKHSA
Chain of Mitogen-activated protein kinase 8 (P45983 whole entry): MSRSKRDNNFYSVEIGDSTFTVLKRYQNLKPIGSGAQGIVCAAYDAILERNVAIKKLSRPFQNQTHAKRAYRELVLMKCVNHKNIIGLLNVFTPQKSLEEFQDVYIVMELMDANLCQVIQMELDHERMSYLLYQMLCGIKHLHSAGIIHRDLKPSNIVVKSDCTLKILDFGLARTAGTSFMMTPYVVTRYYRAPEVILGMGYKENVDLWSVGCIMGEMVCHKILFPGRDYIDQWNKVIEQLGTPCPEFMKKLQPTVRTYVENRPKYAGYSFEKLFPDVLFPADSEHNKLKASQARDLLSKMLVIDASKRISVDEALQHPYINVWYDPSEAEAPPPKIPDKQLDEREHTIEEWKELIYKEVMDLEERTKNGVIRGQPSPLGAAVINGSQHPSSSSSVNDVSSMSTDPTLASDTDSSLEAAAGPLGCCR
Chain of Calcium/calmodulin-dependent protein kinase kinase 2 (Homo sapiens, UniProt Q96RR4) (Q96RR4 whole entry): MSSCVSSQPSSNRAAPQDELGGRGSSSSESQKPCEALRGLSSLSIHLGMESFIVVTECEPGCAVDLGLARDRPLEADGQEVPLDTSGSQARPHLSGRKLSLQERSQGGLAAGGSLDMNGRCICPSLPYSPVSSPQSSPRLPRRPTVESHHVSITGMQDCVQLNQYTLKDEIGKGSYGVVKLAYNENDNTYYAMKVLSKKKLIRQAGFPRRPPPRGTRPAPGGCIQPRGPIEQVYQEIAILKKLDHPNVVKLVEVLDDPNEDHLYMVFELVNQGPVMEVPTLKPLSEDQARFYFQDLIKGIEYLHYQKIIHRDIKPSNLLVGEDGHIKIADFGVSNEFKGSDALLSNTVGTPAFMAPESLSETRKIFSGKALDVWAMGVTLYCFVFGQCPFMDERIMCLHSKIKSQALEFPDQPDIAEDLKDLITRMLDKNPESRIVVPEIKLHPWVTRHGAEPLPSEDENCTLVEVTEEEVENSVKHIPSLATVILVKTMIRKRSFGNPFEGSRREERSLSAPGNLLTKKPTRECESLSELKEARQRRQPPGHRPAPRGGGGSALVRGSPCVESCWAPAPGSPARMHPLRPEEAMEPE
Chain of Insulin receptor (P06213 28-758 limits assumed): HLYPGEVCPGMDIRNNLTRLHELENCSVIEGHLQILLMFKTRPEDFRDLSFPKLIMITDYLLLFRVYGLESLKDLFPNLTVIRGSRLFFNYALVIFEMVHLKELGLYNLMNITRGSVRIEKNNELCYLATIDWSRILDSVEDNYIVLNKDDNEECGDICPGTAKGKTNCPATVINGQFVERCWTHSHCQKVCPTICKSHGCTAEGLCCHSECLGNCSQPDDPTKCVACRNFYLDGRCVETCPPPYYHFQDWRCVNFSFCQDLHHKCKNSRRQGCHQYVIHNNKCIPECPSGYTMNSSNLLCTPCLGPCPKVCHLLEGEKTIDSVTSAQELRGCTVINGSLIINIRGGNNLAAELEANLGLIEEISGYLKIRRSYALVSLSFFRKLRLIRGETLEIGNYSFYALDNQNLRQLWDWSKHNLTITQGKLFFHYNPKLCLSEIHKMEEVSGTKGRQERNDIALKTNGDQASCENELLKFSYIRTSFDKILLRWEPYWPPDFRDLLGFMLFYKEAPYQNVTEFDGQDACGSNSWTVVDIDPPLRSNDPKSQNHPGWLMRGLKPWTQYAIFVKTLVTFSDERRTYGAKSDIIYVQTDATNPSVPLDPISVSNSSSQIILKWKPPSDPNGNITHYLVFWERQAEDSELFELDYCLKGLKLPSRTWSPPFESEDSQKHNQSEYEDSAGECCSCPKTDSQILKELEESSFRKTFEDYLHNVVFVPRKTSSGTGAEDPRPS
Chain of Insulin receptor (P06213 763-1382 limits assumed): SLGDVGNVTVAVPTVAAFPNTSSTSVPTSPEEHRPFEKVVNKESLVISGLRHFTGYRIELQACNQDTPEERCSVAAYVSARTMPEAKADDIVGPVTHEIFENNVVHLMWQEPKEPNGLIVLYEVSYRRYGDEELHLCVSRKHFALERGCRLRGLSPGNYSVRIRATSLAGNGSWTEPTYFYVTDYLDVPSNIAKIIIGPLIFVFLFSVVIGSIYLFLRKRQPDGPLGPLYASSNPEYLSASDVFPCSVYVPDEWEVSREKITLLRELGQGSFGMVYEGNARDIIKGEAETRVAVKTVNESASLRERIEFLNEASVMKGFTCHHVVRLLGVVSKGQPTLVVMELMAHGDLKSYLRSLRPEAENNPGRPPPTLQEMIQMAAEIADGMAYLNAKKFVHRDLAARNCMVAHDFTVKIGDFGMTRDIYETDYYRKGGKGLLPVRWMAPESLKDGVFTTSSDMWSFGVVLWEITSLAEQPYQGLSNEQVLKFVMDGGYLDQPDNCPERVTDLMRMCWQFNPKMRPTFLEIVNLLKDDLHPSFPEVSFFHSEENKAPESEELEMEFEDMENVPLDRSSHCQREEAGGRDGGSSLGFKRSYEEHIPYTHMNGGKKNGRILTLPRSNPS
Chain of Calcium/calmodulin-dependent protein kinase kinase 2 (Mus musculus, UniProt Q8C078) (Q8C078 whole entry): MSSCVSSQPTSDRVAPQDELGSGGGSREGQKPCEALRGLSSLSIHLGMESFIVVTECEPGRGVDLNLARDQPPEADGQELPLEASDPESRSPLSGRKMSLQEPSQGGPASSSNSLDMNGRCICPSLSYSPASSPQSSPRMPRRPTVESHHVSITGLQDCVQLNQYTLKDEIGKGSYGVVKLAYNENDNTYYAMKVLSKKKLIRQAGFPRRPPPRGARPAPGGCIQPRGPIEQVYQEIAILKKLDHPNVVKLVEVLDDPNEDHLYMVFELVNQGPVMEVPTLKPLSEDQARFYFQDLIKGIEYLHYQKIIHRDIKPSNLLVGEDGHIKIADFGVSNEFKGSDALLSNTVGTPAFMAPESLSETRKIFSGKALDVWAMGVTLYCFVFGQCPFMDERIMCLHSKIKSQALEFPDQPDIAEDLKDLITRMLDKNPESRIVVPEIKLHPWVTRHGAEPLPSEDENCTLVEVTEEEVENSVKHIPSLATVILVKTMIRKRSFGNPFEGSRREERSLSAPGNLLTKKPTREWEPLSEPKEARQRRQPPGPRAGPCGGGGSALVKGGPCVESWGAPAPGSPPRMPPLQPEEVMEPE

Row | SMILES | IC50 (Aurora kinase A) | IC50 [1] | IC50 [2] | IC50 [3] | IC50 [4] | IC50 [5] | IC50 (Insulin receptor; read-out: IC50) | IC50 (Insulin receptor; read-out: pIC50 (converted)) | solubility at 1 h [6] | IC50 [7] | IC50 [8] | Cmax [9] | Kp [10]
1 | Cc1ccc(CN2CCOCC2)cc1-c1cc2c(-c3ccc(C#N)cc3)ccnc2[nH]1 | > 10000 nM | > 10000 nM | 2510 nM | 79.4 to 398 nM | > 25100 nM | > 10000 nM | > 10000 nM | > 10000 nM | 2 µM (≈ 0.817 µg/mL) | – | – | – | –
2 | COc1ccc(-c2ccccc2)cc1Nc1nccc(-c2ccc(C(N)=O)cc2)n1 | – | – | > 10000 nM | 12.6 to 251 nM | – | > 10000 nM | – | – | 7 µM (≈ 2.78 µg/mL) | > 25100 nM | 7940 nM | – | –
3 | COc1ccccc1Nc1nccc(-c2ccc(C(=O)O)c(C(C)C)c2)n1 | – | – | 1000 nM | 2 nM | – | 3160 nM | – | – | > 367 µM | 15800 nM | 1580 nM | – | –
4 | NC(=O)c1ccc(-c2ccnc(Nc3cc(-c4ccccc4)ccc3F)n2)cc1 | – | – | 7940 nM | 20 nM | – | > 10000 nM | – | – | 3 µM (≈ 1.15 µg/mL) | 2510 nM | > 10000 nM | – | –
5 | O=C(O)c1ccc(-c2ccnc(Nc3cccc(-c4ccccc4)c3)n2)cc1 | – | – | 7940 nM | 7.94 to 100 nM | – | 398 nM | – | – | 14 µM (≈ 5.14 µg/mL) | 398 nM | 12.6 nM | – | –
6 | Cc1ccc(CN2CCOCC2)cc1-c1cc2c(-c3ccc(C#N)c(C(C)C)c3)ccnc2[nH]1 | > 10000 nM | > 10000 nM | 398 nM | 12.6 nM | 2510 nM | 7940 nM | > 10000 nM | > 10000 nM | 1 µM (≈ 0.451 µg/mL) | – | – | 127 ng/mL | 0.6
7 | COc1ccccc1Nc1ncc(F)c(-c2ccc(C(=O)O)c(C(C)C)c2)n1 | – | – | 398 nM | 1 to 7.94 nM | – | 3160 nM | – | – | 97 µM (≈ 37 µg/mL) | 7940 nM | 6310 nM | – | –
8 | Cc1cc(OCCN2CCOCC2)ccc1-c1cc2c(-c3ccc(C#N)cc3)ccnc2[nH]1 | > 10000 nM | > 10000 nM | 7940 nM | 100 to 251 nM | > 31600 nM | 20000 nM | > 10000 nM | > 10000 nM | 9 µM (≈ 3.95 µg/mL) | – | – | – | –
9 | COc1ccccc1Nc1ncc(F)c(-c2ccc(C(N)=O)c(C(C)C)c2)n1 | – | – | 3160 nM | 39.8 to 316 nM | – | 3160 nM | – | – | 11 µM (≈ 4.18 µg/mL) | 7940 nM | > 10000 nM | – | –
10 | COc1ccccc1Nc1ncc(Cl)c(-c2ccc(C(N)=O)c(C(C)C)c2)n1 | – | – | > 10000 nM | 158 to 1580 nM | – | > 10000 nM | – | – | 5 µM (≈ 1.98 µg/mL) | 20000 nM | 6310 nM | – | –
11 | COc1ccccc1Nc1nccc(-c2ccc(C(N)=O)c(C(C)C)c2)n1 | – | – | > 10000 nM | 63.1 to 1580 nM | – | 1580 nM | – | – | 10 µM (≈ 3.62 µg/mL) | > 25100 nM | 2510 nM | – | –
12 | Cc1ccc(-c2ccccc2)cc1Nc1nccc(-c2ccc(C(N)=O)cc2)n1 | – | – | 3980 nM | 31.6 to 501 nM | – | > 10000 nM | – | – | 4 µM (≈ 1.52 µg/mL) | > 25100 nM | > 10000 nM | – | –
13 | COc1ccccc1Nc1nccc(-c2ccc(C(N)=O)cc2)n1 | – | – | > 10000 nM | 100 to 1260 nM | – | 2000 nM | – | – | < 1 µM | > 25100 nM | > 10000 nM | – | –
14 | Cc1cc(OCCN2CCOCC2)ccc1-c1cc2c(-c3ccc(C(N)=O)c(C(C)C)c3)ccnc2[nH]1 | – | – | 63.1 nM | 0.794 to 7.94 nM | 2510 nM | 2000 nM | – | 398 nM | 4 µM (≈ 1.99 µg/mL) | – | – | 374 ng/mL | 0.6
15 | NC(=O)c1ccc(-c2ccnc(Nc3cccc(-c4ccccc4)c3)n2)cc1 | – | – | 631 nM | 7.94 to 25.1 nM | – | 1000 nM | – | – | 3 µM (≈ 1.1 µg/mL) | 31.6 nM | 100 nM | – | –
16 | CN(C)CCCNC(=O)c1ccc(-c2cc3c(-c4ccc(C(N)=O)cc4)ccnc3[nH]2)cc1 | – | – | > 10000 nM | 1.58 to 12.6 nM | 79.4 nM | 126 nM | – | 158 nM | 29 µM (≈ 12.8 µg/mL) | – | – | – | –
17 | COc1ccccc1Nc1nccc(-c2ccc(C(=O)O)cc2)n1 | – | – | > 10000 nM | 200 to 1580 nM | – | 5010 nM | – | – | > 444 µM | > 25100 nM | 3980 nM | – | –
